Measurements taken from ChEMBL document CHEMBL4024777, “Discovery of LY3104607: A Potent and Selective G Protein-Coupled Receptor 40 (GPR40) Agonist with Optimized Pharmacokinetic Properties to Support Once Daily Oral Treatment in Patients with Type 2 Diabetes Mellitus” (J Med Chem, 2018).
≈ marks a conversion by molar mass, not a printed value. Calls of active or inactive are those of the source. The calls are words filed in the database; no cut-off is given here.

Tests used:
[1] = AUC (0 to 24 hrs) in Sprague-Dawley rat at 500 mg/kg, po; type: ADME, organism-based; set-up: dose 500 mg/kg, time < 24 hr, route oral; settings: in vivo
[2] = Clearance in Beagle dog at 1 mg/kg, iv; type: ADME, organism-based, Canis lupus familiaris; settings: in vivo
Cytochrome P450 3A4 = Cytochrome P450 3A4 (Homo sapiens, UniProt P08684); test: Inhibition of human CYP3A4; type: ADME
Sequence of Cytochrome P450 3A4 (P08684 whole entry): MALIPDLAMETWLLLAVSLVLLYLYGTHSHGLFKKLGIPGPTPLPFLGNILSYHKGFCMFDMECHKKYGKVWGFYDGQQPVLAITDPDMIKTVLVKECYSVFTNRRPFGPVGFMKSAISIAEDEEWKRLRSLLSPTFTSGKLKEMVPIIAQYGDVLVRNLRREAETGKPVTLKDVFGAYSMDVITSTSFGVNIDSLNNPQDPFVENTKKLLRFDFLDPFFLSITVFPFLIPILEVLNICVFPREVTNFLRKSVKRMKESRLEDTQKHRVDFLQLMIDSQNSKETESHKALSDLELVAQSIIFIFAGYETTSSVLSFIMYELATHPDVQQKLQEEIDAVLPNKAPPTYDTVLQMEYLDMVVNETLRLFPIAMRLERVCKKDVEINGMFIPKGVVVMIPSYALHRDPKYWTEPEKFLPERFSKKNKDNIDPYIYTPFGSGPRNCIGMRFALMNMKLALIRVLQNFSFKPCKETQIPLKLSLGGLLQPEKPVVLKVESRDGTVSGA

[3] = Cmax in Beagle dog at 3 mg/kg, po; type: ADME, organism-based, Canis lupus familiaris; set-up: dose 3 mg/kg, route oral; settings: in vivo
[4] = Drug metabolism in rat hepatocytes assessed as glucuronidation; type: ADME, cell-based, Hepatocyte
[5] = target: T1, Free fatty acid receptor 1 (Homo sapiens, UniProt O14842); test: Agonist activity at human PK-tagged GPR40 expressed in HEK293 cells assessed as EA-tagged beta-arrestin recruitment after 90 mins in presence of 1 % heat inactivated FBS by beta-galactosidase reporter gene assay relative to untreated control; type: cell-based
T1 sequence (O14842 whole entry): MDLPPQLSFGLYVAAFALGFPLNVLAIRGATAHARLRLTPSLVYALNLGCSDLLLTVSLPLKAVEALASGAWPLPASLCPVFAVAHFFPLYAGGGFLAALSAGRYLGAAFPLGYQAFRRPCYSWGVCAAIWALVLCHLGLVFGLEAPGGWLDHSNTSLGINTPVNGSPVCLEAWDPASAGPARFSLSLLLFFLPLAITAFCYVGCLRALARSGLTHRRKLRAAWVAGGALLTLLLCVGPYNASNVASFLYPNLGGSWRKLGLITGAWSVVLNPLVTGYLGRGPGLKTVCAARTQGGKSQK

[6] = Cmax in Sprague-Dawley rat at 500 mg/kg, po; type: ADME, organism-based; set-up: dose 500 mg/kg, route oral; settings: in vivo
[7] = AUC (0 to 24 hrs) in Beagle dog at 3 mg/kg, po; type: ADME, organism-based, Canis lupus familiaris; set-up: time < 24 hr, dose 3 mg/kg, route oral; settings: in vivo
[8] = target: Free fatty acid receptor 1 (Rattus norvegicus, UniProt Q8K3T4); test: Agonist activity at rat PK-tagged GPR40 expressed in human U2OS cells assessed as EA-tagged beta-arrestin recruitment after 90 mins in presence of 1 % heat inactivated FBS by beta-galactosidase reporter gene assay; type: cell-based
Sequence of Free fatty acid receptor 1 (Rattus norvegicus, UniProt Q8K3T4) (Q8K3T4 whole entry): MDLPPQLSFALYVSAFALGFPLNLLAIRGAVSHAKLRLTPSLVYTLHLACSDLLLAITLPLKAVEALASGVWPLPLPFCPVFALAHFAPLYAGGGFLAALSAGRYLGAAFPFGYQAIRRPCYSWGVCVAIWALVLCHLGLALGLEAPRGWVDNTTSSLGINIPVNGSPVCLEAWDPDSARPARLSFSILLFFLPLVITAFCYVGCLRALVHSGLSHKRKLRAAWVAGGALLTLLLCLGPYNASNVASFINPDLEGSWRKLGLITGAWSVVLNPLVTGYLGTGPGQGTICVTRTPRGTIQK
Procedure, shortened: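 β-Arrestin recruitment used rat GPR40 in the presence of 1% FBS. EC50 and % maximal stimulation are reported with SEM and n.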

Rattus norvegicus [9] = test: Toxicity in Zucker fa/fa rat assessed as change in body weight at 1 to 10 mg/kg, po; type: organism-based; settings: in vivo
Procedure, shortened: (§1)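 Male Zucker fa/fa rats, 10 weeks old, given daily oral doses of 1, 3 or 10 mg/kg for 21 days. Body weight and food consumption tracked, with a reference agonist as positive control.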

Cytochrome P450 2C9 = Cytochrome P450 2C9 (Homo sapiens, UniProt P11712); test: Inhibition of human CYP2C9; type: ADME
Sequence of Cytochrome P450 2C9 (P11712 whole entry): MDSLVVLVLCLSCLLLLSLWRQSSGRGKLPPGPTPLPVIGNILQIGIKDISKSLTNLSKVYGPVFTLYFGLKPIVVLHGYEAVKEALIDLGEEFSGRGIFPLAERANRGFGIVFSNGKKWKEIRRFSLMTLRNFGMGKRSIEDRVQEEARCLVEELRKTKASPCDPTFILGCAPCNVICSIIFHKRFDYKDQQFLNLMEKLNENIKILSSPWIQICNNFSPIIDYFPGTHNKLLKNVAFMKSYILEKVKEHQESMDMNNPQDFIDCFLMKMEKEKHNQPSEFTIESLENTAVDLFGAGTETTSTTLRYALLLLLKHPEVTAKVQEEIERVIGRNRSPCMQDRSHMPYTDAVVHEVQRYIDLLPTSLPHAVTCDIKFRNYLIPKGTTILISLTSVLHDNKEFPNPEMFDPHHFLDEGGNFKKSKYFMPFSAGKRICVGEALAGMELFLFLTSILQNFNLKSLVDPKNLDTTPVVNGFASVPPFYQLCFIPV

[10] = Cmax in Sprague-Dawley rat at 100 mg/kg, po; type: ADME, organism-based; set-up: dose 100 mg/kg, route oral; settings: in vivo
[11] = target: Free fatty acid receptor 1 (Rattus norvegicus) (UniProt Q8K3T4); test: Agonist activity at GPR40 in Sprague-Dawley rat islets assessed as glucose-stimulated insulin secretion levels at 1 uM in presence of 11.2 mM glucose by ELISA (reference value: 6.24 ng/ml)
Sequence of Free fatty acid receptor 1 (Rattus norvegicus) (Q8K3T4 whole entry): as the sequence (Q8K3T4 whole entry) above

[12] = Tmax in Beagle dog at 3 mg/kg, po; type: ADME, organism-based, Canis lupus familiaris; settings: in vivo
Procedure, shortened: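 Fasted dogs dosed orally at 3 mg/kg. […] Bioavailability is derived relative to the 1 mg/kg IV dose.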

[13] = AUC (0 to 24 hrs) in Sprague-Dawley rat at 10 mg/kg, po; type: ADME, organism-based; set-up: dose 10 mg/kg, time < 24 hr, route oral; settings: in vivo
[14] = target: T2, Peroxisome proliferator-activated receptor alpha (Homo sapiens) (UniProt Q07869); test: Agonist activity at GAL4-fused human PPARalpha expressed in African green monkey CV1 cells up to 30 uM after 24 hrs by luciferase reporter gene assay; type: cell-based
T2 sequence (whole entry): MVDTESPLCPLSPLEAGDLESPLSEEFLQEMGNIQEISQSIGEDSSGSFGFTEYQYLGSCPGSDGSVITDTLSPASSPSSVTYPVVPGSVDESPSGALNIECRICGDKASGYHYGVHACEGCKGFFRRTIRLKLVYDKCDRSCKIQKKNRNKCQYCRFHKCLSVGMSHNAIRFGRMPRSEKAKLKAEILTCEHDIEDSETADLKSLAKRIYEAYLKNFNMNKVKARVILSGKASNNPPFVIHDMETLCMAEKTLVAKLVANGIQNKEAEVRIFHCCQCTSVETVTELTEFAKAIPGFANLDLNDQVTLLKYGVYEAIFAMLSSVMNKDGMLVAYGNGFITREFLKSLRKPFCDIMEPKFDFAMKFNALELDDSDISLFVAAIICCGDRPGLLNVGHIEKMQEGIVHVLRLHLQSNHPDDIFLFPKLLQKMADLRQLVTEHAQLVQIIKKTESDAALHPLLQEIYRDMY
Procedure, shortened: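 PPAR alpha, delta and gamma binding and functional activity were each tested at concentrations up to 30 µM.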

[15] = Tmax in Sprague-Dawley rat at 100 mg/kg, po; type: ADME, organism-based; settings: in vivo
[16] = target: Free fatty acid receptor 1 (Rattus norvegicus) (UniProt Q8K3T4); test: Agonist activity at GPR40 in Sprague-Dawley rat islets assessed as potentiation of glucose-stimulated insulin secretion at 1 to 10 uM in presence of […] glucose by ELISA
[17] = AUC (0 to 24 hrs) in Beagle dog at 1 mg/kg, iv; type: ADME, organism-based, Canis lupus familiaris; set-up: time < 24 hr, dose 1 mg/kg, route intravenous; settings: in vivo
[18] = Drug metabolism in mouse hepatocytes assessed as glucuronidation; type: ADME, cell-based, Hepatocyte
[19] = target: Free fatty acid receptor 1 (Rattus norvegicus) (UniProt Q8K3T4); test: Agonist activity at GPR40 in Sprague-Dawley rat islets assessed as glucose-stimulated insulin secretion levels at 3 uM in presence of 11.2 mM glucose by ELISA (reference value: 6.24 ng/ml)
[20] = Solubility of the compound in pH 8.1 buffer; type: physicochemical
[21] = Half life in Sprague-Dawley rat at 1 mg/kg, po; type: ADME, organism-based; settings: in vivo
[22] = Metabolic stability in rat microsomes assessed as compound metabolized after 30 mins; type: ADME, Microsome; settings: read-out: Drug metabolism
Procedure, shortened: (§2)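 Compound incubated 30 min with liver microsomes from mouse, rat, dog or human. Percent of compound metabolized recorded, as mean (SEM, n).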

[23] = Cmax in Sprague-Dawley rat at 10 mg/kg, po; type: ADME, organism-based; set-up: dose 10 mg/kg, route oral; settings: in vivo
[24] = Protein binding in plasma (unknown origin) by equilibrium dialysis assay; type: ADME, cell-free; settings: read-out: PPB
[25] = Oral bioavailability in Sprague-Dawley rat at 1 mg/kg; type: ADME, organism-based; settings: in vivo
Procedure, shortened: (§3)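 Fasted rats given oral doses of 1 mg/kg. […] Bioavailability is calculated against the 1 mg/kg IV group.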

[26] = target: T1, Free fatty acid receptor 1; test: Agonist activity at human GPR40 receptor expressed in HEK293 cells assessed as increase in intracellular calcium flux after 2.5 hrs measured over 3 mins by calcium 4 dye-based FLIPR assay; type: functional, cell-based
Procedure, shortened: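 Calcium flux was read by FLIPR in cells carrying recombinant human GPR40. Percent stimulation is relative to the response to 100 µM linoleic acid. EC50 is reported with SEM and n.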

[27] = Half life in Beagle dog at 3 mg/kg, po; type: ADME, organism-based, Canis lupus familiaris; settings: in vivo
[28] = Metabolic stability in dog microsomes assessed as compound metabolized after 30 mins; type: ADME, Canis lupus familiaris, Microsome; settings: read-out: Drug metabolism; procedure, shortened: as §2
[29] = Tmax in Sprague-Dawley rat at 1 mg/kg, po; type: ADME, organism-based; settings: in vivo; procedure, shortened: as §3
[30] = Cmax in Sprague-Dawley rat at 1 mg/kg, po; type: ADME, organism-based; set-up: dose 1 mg/kg, route oral; settings: in vivo
[31] = Lipophilicity, log P of the compound; type: physicochemical; settings: octanol/water
Rattus norvegicus [32] = test: Toxicity in Zucker fa/fa rat assessed as alteration in food consumption at 1 to 10 mg/kg, po; type: organism-based; settings: in vivo; procedure, shortened: as §1
[33] = target: T1, Free fatty acid receptor 1; test: Agonist activity at human GPR40 receptor expressed in HEK293 cells assessed as increase in intracellular calcium flux after 2.5 hrs measured over 3 mins by calcium 4 dye-based FLIPR assay relative to linoleic acid; type: functional, cell-based; set-up: Activity: concentration or dose not given beside the values
Procedure, shortened: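 Human GPR40 calcium flux was read on FLIPR. Percent stimulation is expressed against the response to 100 uM linoleic acid.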

[34] = Intrinsic clearance in human hepatocytes; type: ADME, cell-based, Hepatocyte
[35] = Metabolic stability in human microsomes assessed as compound metabolized after 30 mins; type: ADME, Microsome; settings: read-out: Drug metabolism; procedure, shortened: as §2

AUC(0-t) at 24 h [1]: 4790 µg·h/mL
clearance [2]: 0.601 mL/min/kg
IC50 (Cytochrome P450 3A4): > 60000 nM
Cmax [3]: 9900 ng/mL
Drug metabolism [4]: Metabolite_Detected
%max [5]: 124%
Cmax [6]: 281000 ng/mL
AUC(0-t) at 24 h [7]: 52.8 µg·h/mL
EC50 [8]: 14 nM
IC50 (Cytochrome P450 2C9): > 60000 nM
Cmax [10]: 208000 ng/mL
Activity [11]: 17.1 ng/mL
Tmax [12]: 0.67 h
AUC(0-t) at 24 h [13]: 215 µg·h/mL
Activity [14]: inactive
Tmax [15]: 5.3 h
Activity [16]: inactive
AUC(0-t) at 24 h [17]: 27.3 µg·h/mL
Drug metabolism [18]: Metabolite_Detected
Activity [19]: 20.2 ng/mL
solubility [20]: 173 µg/mL (≈ 394 µM)
half-life [21]: 4.68 h
metabolised at 0.5 h [22]: 10%
Cmax [23]: 23700 ng/mL
fraction unbound [24]: < 0.01
bioavailability [25]: 93%
EC50 [26]: 11 nM
half-life [27]: 5.49 h
metabolised at 0.5 h [28]: 5%
Tmax [29]: 0.25 h
Cmax [30]: 3380 ng/mL
logP [31]: 4.8
Activity [33]: 54%
K [34]: 0.099 h⁻¹
metabolised at 0.5 h [35]: 5%
Compound: CC#C[C@@H](CC(=O)O)c1ccc(OCc2ccc3nc(-c4c(C)cccc4C)nn3c2)cc1
Activity (Rattus norvegicus [9]): Non-Toxic
Activity (Rattus norvegicus [32]): Non-Toxic
